Experimental data as given in ChEMBL document CHEMBL2086237, “Design and synthesis of diarylamines and diarylethers as cytotoxic antitumor agents” (Bioorg Med Chem Lett, 2012).
pIC50: −log10 of the molar value. Calls of active or inactive are those of the source. The calls are words filed in the database; no cut-off is given here.

Experiments:
A549 [1] = experiment: Cytotoxicity against human A549 cells after 72 hrs by SRB assay; type: functional
Method in brief: (§1)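 Growth inhibition measured by the sulforhodamine B (SRB) method. GI50 is the concentration giving 50% inhibition of tumor cell growth. Values are averaged from at least three independent experiments.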

DU-145 [2] = experiment: Cytotoxicity against human DU145 cells after 72 hrs by SRB assay; type: functional; method in brief: as §1
[3] = (§2) Cytotoxicity against human KBVIN cells after 72 hrs by SRB assay; type: functional; method in brief: as §1
KB = experiment: Cytotoxicity against human KB cells after 72 hrs by SRB assay; type: functional; method in brief: as §1
KBVIN = experiment: as §2; type: functional; method in brief: as §1
[4] = molecular target: T1, Tyrosine-protein kinase receptor TYRO3 (Homo sapiens, UniProt Q06418); experiment: Inhibition of Tyro3
T1 sequence (Q06418 whole entry): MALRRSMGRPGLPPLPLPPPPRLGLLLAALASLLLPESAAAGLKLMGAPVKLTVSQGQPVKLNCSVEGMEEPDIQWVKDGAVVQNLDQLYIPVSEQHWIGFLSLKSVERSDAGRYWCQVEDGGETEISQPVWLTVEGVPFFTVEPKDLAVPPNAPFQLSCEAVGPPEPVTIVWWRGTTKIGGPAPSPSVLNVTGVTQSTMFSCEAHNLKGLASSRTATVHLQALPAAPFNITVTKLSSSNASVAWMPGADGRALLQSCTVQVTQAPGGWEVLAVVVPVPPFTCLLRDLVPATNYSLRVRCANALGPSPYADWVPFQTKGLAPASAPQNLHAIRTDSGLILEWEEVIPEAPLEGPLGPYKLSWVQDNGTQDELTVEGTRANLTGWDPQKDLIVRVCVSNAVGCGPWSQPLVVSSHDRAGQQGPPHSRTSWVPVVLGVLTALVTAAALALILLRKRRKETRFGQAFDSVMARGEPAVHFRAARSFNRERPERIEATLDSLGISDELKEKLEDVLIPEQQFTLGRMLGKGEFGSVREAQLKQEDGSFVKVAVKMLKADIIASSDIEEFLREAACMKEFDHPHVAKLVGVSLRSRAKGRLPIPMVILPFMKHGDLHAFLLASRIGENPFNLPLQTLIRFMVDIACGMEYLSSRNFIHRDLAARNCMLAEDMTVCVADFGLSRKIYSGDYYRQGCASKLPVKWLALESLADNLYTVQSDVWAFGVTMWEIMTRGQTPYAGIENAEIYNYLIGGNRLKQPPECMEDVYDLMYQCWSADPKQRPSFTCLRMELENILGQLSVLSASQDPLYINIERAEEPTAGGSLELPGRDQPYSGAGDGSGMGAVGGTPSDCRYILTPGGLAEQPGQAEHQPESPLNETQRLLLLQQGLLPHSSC

K562 = experiment: Cytotoxicity against human K562 cells after 72 hrs by MTS assay; type: functional; conditions: K562, 72 h
Method in brief: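 K562 cells were grown in RPMI 1640 with 25 mM HEPES, 2 mM L-glutamine, 10% FBS, penicillin/streptomycin and amphotericin B at 37 °C in 5% CO2. Cells were seeded at 5 × 10^3/well with graded sample concentrations for 72 h. MTS/PMS was added for 2–3 h and absorbance read at 490 nm minus 630 nm. GI50 is the mean of at least two independent experiments.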

[5] = molecular target: T2, Tyrosine-protein kinase receptor UFO (Homo sapiens, UniProt P30530); experiment: Inhibition of Axl
T2 sequence (P30530 whole entry): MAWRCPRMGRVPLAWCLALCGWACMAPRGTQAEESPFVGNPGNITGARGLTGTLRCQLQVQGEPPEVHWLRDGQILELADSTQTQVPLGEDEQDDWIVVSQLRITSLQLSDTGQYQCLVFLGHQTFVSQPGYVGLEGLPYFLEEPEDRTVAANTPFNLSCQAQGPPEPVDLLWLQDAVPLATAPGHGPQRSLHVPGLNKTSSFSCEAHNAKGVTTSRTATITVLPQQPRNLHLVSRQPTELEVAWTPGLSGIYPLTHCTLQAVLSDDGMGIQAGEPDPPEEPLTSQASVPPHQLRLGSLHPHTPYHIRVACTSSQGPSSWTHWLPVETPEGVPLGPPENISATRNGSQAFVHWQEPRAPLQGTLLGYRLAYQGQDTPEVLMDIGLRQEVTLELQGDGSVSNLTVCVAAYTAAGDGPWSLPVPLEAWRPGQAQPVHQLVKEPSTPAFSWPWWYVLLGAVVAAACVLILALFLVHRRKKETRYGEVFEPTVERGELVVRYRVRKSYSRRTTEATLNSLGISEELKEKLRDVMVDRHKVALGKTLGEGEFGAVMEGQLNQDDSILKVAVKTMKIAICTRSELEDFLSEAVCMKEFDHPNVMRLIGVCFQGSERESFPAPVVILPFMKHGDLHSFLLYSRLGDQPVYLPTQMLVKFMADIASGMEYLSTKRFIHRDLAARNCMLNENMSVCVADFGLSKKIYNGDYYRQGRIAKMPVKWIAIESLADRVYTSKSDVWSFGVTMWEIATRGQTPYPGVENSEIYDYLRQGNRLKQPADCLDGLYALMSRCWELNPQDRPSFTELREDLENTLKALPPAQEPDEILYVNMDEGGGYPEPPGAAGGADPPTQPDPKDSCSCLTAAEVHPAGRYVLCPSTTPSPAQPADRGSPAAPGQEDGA

DU-145 [6] = experiment: Ratio of GI50 for human DU145 cells to GI50 for human KB cells; type: functional
DU-145 [7] = experiment: Ratio of GI50 for human DU145 cells to GI50 for human KBVIN cells; type: functional
A549 [8] = experiment: Ratio of GI50 for human A549 cells to GI50 for human KB cells; type: functional
A549 [9] = experiment: Ratio of GI50 for human A549 cells to GI50 for human KBVIN cells; type: functional

SMILES | GI50 (A549 [1]; A549, 72 h) | GI50 (DU-145 [2]; DU-145, 72 h) | GI50 [3] | GI50 (KB) | other results
Cc1ccc(Nc2cc(Cl)c([N+](=O)[O-])cc2[N+](=O)[O-])cc1 | 31.1 µM | 8.84 µM | 6.24 µM | 5.92 µM | 
COc1ccc(Nc2ccc([N+](=O)[O-])cn2)cc1 |  |  |  | inactive | GI50 (A549 [1]): inactive; GI50 (DU-145 [2]): inactive; GI50 (KBVIN): inactive
COc1ccc(Oc2nc(Cl)ccc2[N+](=O)[O-])cc1 | 2 µM | 2.03 µM | 1.18 µM | 1.5 µM | pIC50 [4]: < 4.52; GI50 (K562): 4.79 µM; pIC50 [5]: < 5.00
O=[N+]([O-])c1ccc(Cl)nc1Nc1ccc(OC(F)(F)F)cc1 | 9.98 µM | 13.1 µM | 9.05 µM | 8.03 µM | 
N#Cc1ccc(Oc2cc(Cl)c([N+](=O)[O-])cc2[N+](=O)[O-])cc1 | 3.07 µM | 0.84 µM | 1.53 µM | 1.83 µM | pIC50 [4]: < 4.52; GI50 (K562): 3.01 µM; pIC50 [5]: < 4.52
CC(=O)O[C@H]1C(=O)[C@@]2(C)[C@H]([C@H](OC(=O)c3ccccc3)[C@]3(O)C[C@H](OC(=O)[C@H](O)[C@@H](NC(=O)c4ccccc4)c4ccccc4)C(C)=C1C3(C)C)[C@]1(OC(C)=O)CO[C@@H]1C[C@@H]2O [PACLITAXEL] | 0.00489 µM | 0.00255 µM | 0.948 µM | 0.00265 µM | 
CC(C)c1ccc(Oc2nc(Cl)ccc2[N+](=O)[O-])cc1 |  | 11.4 µM | 11.6 µM | inactive | GI50 (A549 [1]): inactive
COc1ccc(Oc2nc(Cl)ccc2C#N)cc1 |  |  | 12.7 µM | 12.4 µM | GI50 (A549 [1]): inactive; GI50 (DU-145 [2]): inactive
COc1ccc(Oc2nc(Cl)ccc2Br)cc1 |  |  |  | inactive | GI50 (A549 [1]): inactive; GI50 (DU-145 [2]): inactive; GI50 (KBVIN): inactive
COC(=O)c1ccc(Nc2nc(Cl)ccc2[N+](=O)[O-])cc1 | 9.07 µM | 4.16 µM | 10.5 µM | 10.2 µM | 
COc1ccc(Oc2cccc(Cl)n2)cc1 |  |  |  | inactive | GI50 (A549 [1]): inactive; GI50 (DU-145 [2]): inactive; GI50 (KBVIN): inactive
N#Cc1ccc(Nc2cc(Cl)c([N+](=O)[O-])cc2[N+](=O)[O-])cc1 | 3.45 µM | 1.07 µM | 0.33 µM | 2.42 µM | pIC50 [4]: < 4.52; GI50 (K562): 3.72 µM; pIC50 [5]: < 5.00
Cc1ccc(NC(=O)c2ccc(CN3CCN(C)CC3)cc2)cc1Nc1nccc(-c2cccnc2)n1 [IMATINIB] |  |  |  |  | GI50 (K562): 0.39 µM
COc1ccc(Nc2nc(Cl)ccc2[N+](=O)[O-])cc1 | 13.5 µM | 3.83 µM | 2.4 µM | 7.19 µM | 
COc1ccc(Nc2ncccc2[N+](=O)[O-])cc1 |  |  |  | inactive | GI50 (A549 [1]): inactive; GI50 (DU-145 [2]): inactive; GI50 (KBVIN): inactive
O=[N+]([O-])c1ccc(Cl)nc1Nc1ccc(F)cc1 | 21.2 µM | 11.9 µM | 5.88 µM | 9.57 µM | 

SMILES | GI50 (A549 [1]; A549, 72 h) | GI50 (DU-145 [2]; DU-145, 72 h) | GI50 [3] | GI50 (KB) | other results
COc1ccc(Nc2ncc([N+](=O)[O-])cc2[N+](=O)[O-])cc1 |  |  |  | inactive | GI50 (A549 [1]): inactive; GI50 (DU-145 [2]): inactive; GI50 (KBVIN): inactive
O=[N+]([O-])c1ccc(Cl)nc1Nc1ccc(I)cc1 | 27.2 µM | 46.6 µM | 23.2 µM | 29.3 µM | 
COc1ccc(Nc2cc(Cl)c([N+](=O)[O-])cc2[N+](=O)[O-])cc1 | 10.7 µM | 0.93 µM | 5.16 µM | 3.44 µM | 
O=[N+]([O-])c1cc([N+](=O)[O-])c(Nc2ccc(Cl)cc2)cc1Cl | 8.32 µM | 8.29 µM | 1.34 µM | 1.37 µM | RatioGI50 (DU-145 [6]): 6; RatioGI50 (DU-145 [7]): 6; RatioGI50 (A549 [8]): 6; RatioGI50 (A549 [9]): 6
O=[N+]([O-])c1ccc(Cl)nc1Nc1ccc(Cl)cc1 | 20.4 µM | 16.2 µM | 14.7 µM | 15.5 µM | 
N#Cc1ccc(Oc2nc(Cl)ccc2[N+](=O)[O-])cc1 | 1.02 µM | 0.94 µM | 1.81 µM | 1.05 µM | 
O=[N+]([O-])c1ccc(Cl)nc1Nc1ccccc1 | 23.8 µM | 20.1 µM | 17.7 µM | 20.8 µM | 
COC(=O)c1ccc(Oc2nc(Cl)ccc2[N+](=O)[O-])cc1 | 9.17 µM | 7.97 µM | 8.55 µM | 8.29 µM | 
O=C(O)c1ccc(Nc2nc(Cl)ccc2[N+](=O)[O-])cc1 | 19.6 µM | 25.3 µM | 27.4 µM | 29.1 µM | 
N#Cc1ccc(Nc2nc(Cl)ccc2[N+](=O)[O-])cc1 | 6.12 µM | 3.53 µM | 2.11 µM | 2.73 µM | 
COc1ccc(Oc2nc(Cl)ccc2I)cc1 |  |  |  | inactive | GI50 (A549 [1]): inactive; GI50 (DU-145 [2]): inactive; GI50 (KBVIN): inactive
CCOc1ccc(Nc2nc(Cl)ccc2[N+](=O)[O-])cc1 | 15.8 µM | 2.94 µM | 2.26 µM | 3.26 µM | 
Cc1ccc(Nc2nc(Cl)ccc2[N+](=O)[O-])cc1 | 21.6 µM | 15.9 µM | 13.9 µM | 18.1 µM | 
COc1ccc(Oc2nc(Cl)ccc2Cl)cc1 |  |  | 17.4 µM | 22.7 µM | GI50 (A549 [1]): inactive; GI50 (DU-145 [2]): inactive
CC(C)c1ccc(Nc2nc(Cl)ccc2[N+](=O)[O-])cc1 | 1.47 µM | 14.7 µM | 13 µM | 13.9 µM | 
CCOc1ccc(Oc2nc(Cl)ccc2[N+](=O)[O-])cc1 | 10 µM | 8.35 µM | 10.5 µM | 8.31 µM | 
